Assay results as given in ChEMBL document CHEMBL1131023, “Identification of a dihydropyridine as a potent alpha1a adrenoceptor-selective antagonist that inhibits phenylephrine-induced contraction of the human prostate” (J Med Chem, 1998).

Assays:
[1] = target: T1, Alpha-1A adrenergic receptor (Homo sapiens, UniProt P35348); test: Binding affinity determined by displacement of [3H]prazosin from alpha-1A adrenergic receptor
T1 sequence (P35348 whole entry): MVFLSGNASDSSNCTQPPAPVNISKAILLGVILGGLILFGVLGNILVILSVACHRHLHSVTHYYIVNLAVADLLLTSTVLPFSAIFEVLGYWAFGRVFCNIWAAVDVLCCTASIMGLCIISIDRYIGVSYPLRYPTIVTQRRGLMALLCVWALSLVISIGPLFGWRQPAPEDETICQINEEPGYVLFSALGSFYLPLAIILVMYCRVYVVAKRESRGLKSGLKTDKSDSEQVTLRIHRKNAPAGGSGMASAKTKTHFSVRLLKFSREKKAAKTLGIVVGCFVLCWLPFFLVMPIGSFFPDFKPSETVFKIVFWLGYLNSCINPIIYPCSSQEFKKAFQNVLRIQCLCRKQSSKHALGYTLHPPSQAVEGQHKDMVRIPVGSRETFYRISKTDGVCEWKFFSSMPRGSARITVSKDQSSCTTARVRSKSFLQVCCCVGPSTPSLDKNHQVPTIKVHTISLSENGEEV

[2] = target: Voltage-gated L-type calcium channel (Rattus norvegicus, UniProt P22002+Q02485+P27732); test: Binding affinity at the L-type [Ca2+] channel from rat brain homogenate by [3H]nitrendipine displacement.; format: tissue-based
[3] = target: T2, Alpha-1B adrenergic receptor (Homo sapiens, UniProt P35368); test: Binding affinity determined by displacement of [3H]prazosin from alpha-1B adrenergic receptor
T2 sequence (P35368 whole entry): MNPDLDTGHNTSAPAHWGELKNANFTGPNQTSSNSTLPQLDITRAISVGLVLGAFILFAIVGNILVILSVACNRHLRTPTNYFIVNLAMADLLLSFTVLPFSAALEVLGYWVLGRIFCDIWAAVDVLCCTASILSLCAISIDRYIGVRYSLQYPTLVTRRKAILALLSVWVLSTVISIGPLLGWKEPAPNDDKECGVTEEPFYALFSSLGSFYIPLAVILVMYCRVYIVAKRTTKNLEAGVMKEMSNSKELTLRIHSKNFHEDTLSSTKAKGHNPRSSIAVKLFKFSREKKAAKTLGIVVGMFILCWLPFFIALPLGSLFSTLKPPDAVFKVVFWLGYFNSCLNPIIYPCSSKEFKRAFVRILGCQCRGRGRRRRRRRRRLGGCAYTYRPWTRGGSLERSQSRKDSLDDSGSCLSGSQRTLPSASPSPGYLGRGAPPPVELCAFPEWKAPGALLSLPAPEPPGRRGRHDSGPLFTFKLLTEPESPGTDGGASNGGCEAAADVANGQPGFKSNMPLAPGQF

[4] = target: T3, Alpha-2B adrenergic receptor (Homo sapiens, UniProt P18089); test: Binding affinity determined by displacement of [3H]rauwolscine from alpha-2B adrenergic receptor
T3 sequence (P18089 whole entry): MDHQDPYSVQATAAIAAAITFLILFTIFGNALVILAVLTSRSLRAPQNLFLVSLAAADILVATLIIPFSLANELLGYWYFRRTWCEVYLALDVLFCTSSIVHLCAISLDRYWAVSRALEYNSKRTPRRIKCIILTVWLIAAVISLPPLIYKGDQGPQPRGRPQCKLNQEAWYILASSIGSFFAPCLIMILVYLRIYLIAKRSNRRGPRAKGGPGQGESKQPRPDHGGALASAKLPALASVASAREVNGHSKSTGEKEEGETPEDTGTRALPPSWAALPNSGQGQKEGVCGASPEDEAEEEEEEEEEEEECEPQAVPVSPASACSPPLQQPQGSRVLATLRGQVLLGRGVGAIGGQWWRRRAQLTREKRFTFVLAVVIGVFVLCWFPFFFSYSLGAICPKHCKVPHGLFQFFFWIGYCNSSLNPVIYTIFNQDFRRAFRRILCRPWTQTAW

[5] = target: T4, Alpha-1D adrenergic receptor (Homo sapiens, UniProt P25100); test: Binding affinity determined by displacement of [3H]prazosin from alpha-1D adrenergic receptor
T4 sequence (P25100 whole entry): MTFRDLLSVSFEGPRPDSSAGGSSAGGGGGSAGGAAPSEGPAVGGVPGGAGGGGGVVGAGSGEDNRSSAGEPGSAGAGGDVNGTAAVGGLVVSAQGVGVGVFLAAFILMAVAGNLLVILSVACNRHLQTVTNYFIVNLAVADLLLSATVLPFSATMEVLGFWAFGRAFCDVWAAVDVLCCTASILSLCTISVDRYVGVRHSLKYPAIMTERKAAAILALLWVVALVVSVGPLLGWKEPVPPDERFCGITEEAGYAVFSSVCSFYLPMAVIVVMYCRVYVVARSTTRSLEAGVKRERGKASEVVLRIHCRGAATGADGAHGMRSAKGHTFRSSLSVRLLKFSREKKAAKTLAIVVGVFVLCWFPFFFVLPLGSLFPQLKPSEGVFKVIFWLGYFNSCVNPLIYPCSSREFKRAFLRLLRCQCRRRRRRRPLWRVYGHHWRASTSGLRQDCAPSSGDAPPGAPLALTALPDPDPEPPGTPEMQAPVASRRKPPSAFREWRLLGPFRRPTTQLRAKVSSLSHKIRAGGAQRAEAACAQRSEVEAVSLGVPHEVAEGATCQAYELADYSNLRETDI
Outline: (§1)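 Radioligand displacement binding at the cloned receptor, incubated for 30 min.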

[6] = target: T5, Alpha-2A adrenergic receptor (Homo sapiens, UniProt P08913); test: Binding affinity determined by displacement of [3H]rauwolscine from alpha-2A adrenergic receptor; outline: as §1
T5 sequence (P08913 whole entry): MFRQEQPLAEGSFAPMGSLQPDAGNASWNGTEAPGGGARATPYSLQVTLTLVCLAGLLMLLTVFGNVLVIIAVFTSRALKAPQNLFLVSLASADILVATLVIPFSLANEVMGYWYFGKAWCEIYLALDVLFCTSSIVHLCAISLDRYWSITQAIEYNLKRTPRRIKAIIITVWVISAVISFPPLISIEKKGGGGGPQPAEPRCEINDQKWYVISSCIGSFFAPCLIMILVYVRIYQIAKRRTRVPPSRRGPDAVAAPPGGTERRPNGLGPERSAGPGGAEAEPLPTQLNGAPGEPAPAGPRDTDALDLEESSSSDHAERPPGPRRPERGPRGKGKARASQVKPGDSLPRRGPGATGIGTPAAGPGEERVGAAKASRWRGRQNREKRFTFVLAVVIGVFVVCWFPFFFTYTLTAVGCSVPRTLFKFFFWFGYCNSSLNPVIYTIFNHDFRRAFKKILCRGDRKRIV

[7] = target: T6, Alpha-2C adrenergic receptor (Homo sapiens, UniProt P18825); test: Binding affinity assayed by displacement of [3H]rauwolscine from human alpha-2C adrenergic receptor; outline: as §1
T6 sequence (P18825 whole entry): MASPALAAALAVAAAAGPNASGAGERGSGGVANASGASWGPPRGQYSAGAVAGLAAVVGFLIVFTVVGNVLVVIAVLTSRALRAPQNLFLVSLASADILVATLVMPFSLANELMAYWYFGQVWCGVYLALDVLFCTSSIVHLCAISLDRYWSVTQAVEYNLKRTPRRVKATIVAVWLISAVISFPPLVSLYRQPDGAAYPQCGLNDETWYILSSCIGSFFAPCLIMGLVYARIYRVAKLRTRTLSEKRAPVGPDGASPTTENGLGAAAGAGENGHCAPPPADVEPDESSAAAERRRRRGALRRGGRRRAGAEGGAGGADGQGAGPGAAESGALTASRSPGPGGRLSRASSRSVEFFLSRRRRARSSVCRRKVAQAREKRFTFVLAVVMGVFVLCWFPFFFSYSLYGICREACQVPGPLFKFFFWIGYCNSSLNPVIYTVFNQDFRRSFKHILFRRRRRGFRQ

SMILES | Ki [1] [nM] | Log Ki [2] | Ki [3] [nM] | Ki [4] [nM] | Ki [5] [nM] | Ki [6] [nM] | Ki [7] [nM]
CNC(=O)C1=C(C)NC(C)=C(C(=O)NCCCN2CCC(c3ccccc3)(c3ccccc3)CC2)C1c1ccc([N+](=O)[O-])cc1 (stereo unspecified) | 4.47 | < -6 | 490 | 933 | 759 | – | –
CO/C(O)=C1\C(C)=NC(C)=C(C(=O)NCCCN2CCC(c3ccccc3)(c3ccccc3)CC2)C1c1ccc([N+](=O)[O-])c(OC)c1 (stereo unspecified) | 1.48 | < -6 | 162 | 575 | 316 | 631 | 398
CC(C)C1=C(C(N)=O)C(c2ccc([N+](=O)[O-])cc2)C(C(=O)NCCCN2CCC(c3ccccc3)(c3ccccc3)CC2)=C(C(C)C)N1 (stereo unspecified) | 53.7 | – | – | – | 347 | – | –
CC1=C(C(=O)NCCCN2CCC(c3ccccc3)(c3ccccc3)CC2)C(c2ccc([N+](=O)[O-])cc2)C(C(=O)N(C)C)=C(C)N1 (stereo unspecified) | – | < -6 | – | – | – | – | –
CC1=C(C#N)C(c2ccc([N+](=O)[O-])cc2)C(C(=O)NCCCN2CCC(c3ccccc3)(c3ccccc3)CC2)=C(C)N1 (stereo unspecified) | 56.2 | < -6 | 166 | 832 | 437 | 631 | 479

Continued, values first:

Ki [1] [nM] | Log Ki [2] | Ki [3] [nM] | Ki [4] [nM] | Ki [5] [nM] | Ki [6] [nM] | Ki [7] [nM] | SMILES
316 | – | 977 | 200 | 1740 | 1170 | 776 | CC1=C(C(=O)O)C(c2ccc3c(c2)OCO3)C(C(=O)NCCCN2CCC(c3ccccc3)(c3ccccc3)CC2)=C(C)N1 (stereo unspecified)
1.78 | < -6 | 123 | 2290 | 447 | 2140 | 1000 | CO/C(O)=C1\C(C)=NC(C)=C(C(=O)NCCCN2CCC(c3ccccc3)(c3ccccc3)CC2)C1c1ccc(Cl)cc1 (stereo unspecified)
7.08 | < -6 | 204 | 1510 | 490 | 2190 | 1150 | CO/C(O)=C1\C(C)=NC(C)=C(C(=O)NCCCN2CCC(c3ccccc3)(c3ccccc3)CC2)C1c1ccc(OC)cc1 (stereo unspecified)
1.86 | < -6 | 115 | 1260 | 324 | 912 | 158 | CO/C(O)=C1\C(C)=NC(C)=C(C(=O)NCCCN2CCC(c3ccccc3)(c3ccccc3)CC2)C1c1ccc(Cl)c(Cl)c1 (stereo unspecified)
0.525 | < -6 | 41.7 | 91.2 | 126 | 110 | 47.9 | CO/C(O)=C1\C(C)=NC(C)=C(C(=O)NCCCN2CCC(c3ccccc3)CC2)C1c1ccc(Cl)c([N+](=O)[O-])c1 (stereo unspecified)
